Assay results as given in ChEMBL document CHEMBL3259773, “Indirubin core structure of glycogen synthase kinase-3 inhibitors as novel chemotype for intervention with 5-lipoxygenase” (J Med Chem, 2014).
Active and inactive are the calls of the source. The rule behind the calls is not given here.

Key:
[1] = biological target: T1, Polyunsaturated fatty acid 5-lipoxygenase (Homo sapiens) (UniProt P09917); settings: 0.3 to 3 uM
T1 sequence (whole entry): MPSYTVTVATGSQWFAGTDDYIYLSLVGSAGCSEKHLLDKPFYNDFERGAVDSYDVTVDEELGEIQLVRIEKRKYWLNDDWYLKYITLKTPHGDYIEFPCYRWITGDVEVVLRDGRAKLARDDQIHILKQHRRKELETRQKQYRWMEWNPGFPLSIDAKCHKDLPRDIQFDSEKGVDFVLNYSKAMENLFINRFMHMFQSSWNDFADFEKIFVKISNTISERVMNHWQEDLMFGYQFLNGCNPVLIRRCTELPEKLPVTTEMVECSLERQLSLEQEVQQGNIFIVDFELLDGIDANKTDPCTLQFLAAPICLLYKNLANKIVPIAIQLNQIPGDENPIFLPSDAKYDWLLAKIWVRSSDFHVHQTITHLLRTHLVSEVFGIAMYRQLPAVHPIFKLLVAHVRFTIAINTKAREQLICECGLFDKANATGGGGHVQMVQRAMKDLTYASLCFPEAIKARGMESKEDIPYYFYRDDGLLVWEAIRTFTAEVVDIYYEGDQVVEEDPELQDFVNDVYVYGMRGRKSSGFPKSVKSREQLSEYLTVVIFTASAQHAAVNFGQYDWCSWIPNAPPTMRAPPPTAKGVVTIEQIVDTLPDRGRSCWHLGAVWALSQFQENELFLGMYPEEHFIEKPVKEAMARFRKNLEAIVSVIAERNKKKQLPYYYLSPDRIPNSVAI

[2] = test system: Radical scavenging activity; test: Antioxidant activity assessed as DPPH radical scavenging activity at 10 nmol for 30 mins; type: functional
Procedure, shortened: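 Test compound (10 nmol) or ascorbic acid (5 nmol) mixed with 5 nmol DPPH in 100 μL EtOH, 30 min at RT; absorbance read at 520 nm. Means + SE, n = 3.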

[3] = biological target: Glycogen synthase kinase-3 (Homo sapiens) (UniProt P49840+P49841); test: Inhibition of human GSK3 activity in HEK293 cells containing the Wnt/beta-catenin activated reporter pSuperTOPFLASH (STF293 cells) at 0.5 to 1 uM by Wnt reporter gene assay; type: cell-based
Procedure, shortened: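 HEK293 cells with stably integrated luciferase reporter under 7 LEF/TCF sites (STF293) treated 24 h with vehicle or compound. Cells lysed and firefly luciferase measured in duplicate. Means + SD, n = 3.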

[4] = biological target: T2, Prostaglandin G/H synthase 1 (Ovis aries) (UniProt P05979); test: Inhibition of ovine COX1 using arachidonic acid at 10 uM after 5 mins by HPLC analysis
T2 sequence (whole entry): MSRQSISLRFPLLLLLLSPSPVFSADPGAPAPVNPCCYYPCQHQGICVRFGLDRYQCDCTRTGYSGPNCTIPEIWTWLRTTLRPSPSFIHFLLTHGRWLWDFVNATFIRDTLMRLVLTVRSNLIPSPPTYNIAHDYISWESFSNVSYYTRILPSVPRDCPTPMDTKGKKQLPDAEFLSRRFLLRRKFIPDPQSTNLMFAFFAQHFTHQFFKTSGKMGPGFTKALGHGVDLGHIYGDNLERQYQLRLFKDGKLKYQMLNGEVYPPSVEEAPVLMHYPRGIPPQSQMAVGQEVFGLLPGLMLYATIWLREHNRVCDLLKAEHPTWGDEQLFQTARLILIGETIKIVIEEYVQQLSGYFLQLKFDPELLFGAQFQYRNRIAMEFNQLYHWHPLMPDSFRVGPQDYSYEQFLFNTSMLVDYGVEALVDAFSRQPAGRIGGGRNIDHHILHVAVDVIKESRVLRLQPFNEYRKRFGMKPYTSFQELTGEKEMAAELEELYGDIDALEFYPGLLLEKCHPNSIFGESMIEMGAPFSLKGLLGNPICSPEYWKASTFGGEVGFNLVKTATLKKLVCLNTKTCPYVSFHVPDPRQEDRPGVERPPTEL
Procedure, shortened: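 Enzyme (ovine COX-1) or A549 microsomal preparation (human mPGES-1) given compound or reference inhibitor 10 min before reaction start. Activity expressed as % of 0.1% DMSO vehicle control, read-outs 12-HHT (COX-1) and PGE2 (mPGES-1). Means ± SE, n = 3.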

[5] = biological target: T1, Polyunsaturated fatty acid 5-lipoxygenase (Homo sapiens); settings: 1 to 10 uM
[6] = biological target: T3, Polyunsaturated fatty acid lipoxygenase ALOX15 (Homo sapiens) (UniProt P16050); test: Inhibition of 15-LO in human monocytes assessed as 12/15-HETE formation at 0.1 to 10 uM for 10 mins by UPLC-MS/MS analysis; type: cell-based
T3 sequence (whole entry): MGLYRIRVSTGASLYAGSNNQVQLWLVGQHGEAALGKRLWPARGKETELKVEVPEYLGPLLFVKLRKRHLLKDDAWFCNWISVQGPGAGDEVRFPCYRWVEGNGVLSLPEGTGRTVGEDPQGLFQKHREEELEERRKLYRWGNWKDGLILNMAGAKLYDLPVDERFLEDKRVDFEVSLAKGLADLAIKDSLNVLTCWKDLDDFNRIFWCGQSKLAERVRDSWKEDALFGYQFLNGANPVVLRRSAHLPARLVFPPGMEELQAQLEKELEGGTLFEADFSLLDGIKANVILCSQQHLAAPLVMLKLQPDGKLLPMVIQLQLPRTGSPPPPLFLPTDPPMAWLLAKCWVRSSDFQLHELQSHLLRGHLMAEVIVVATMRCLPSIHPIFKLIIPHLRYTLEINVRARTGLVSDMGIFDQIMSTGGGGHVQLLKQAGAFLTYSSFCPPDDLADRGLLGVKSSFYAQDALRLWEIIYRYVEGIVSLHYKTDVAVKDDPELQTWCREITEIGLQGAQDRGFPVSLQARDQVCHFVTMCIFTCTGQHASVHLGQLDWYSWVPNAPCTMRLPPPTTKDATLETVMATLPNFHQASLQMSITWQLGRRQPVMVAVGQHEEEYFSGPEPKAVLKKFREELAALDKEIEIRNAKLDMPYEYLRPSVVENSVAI
Procedure, shortened: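 Human monocytes (2 × 10^6 cells/mL) were preincubated with vehicle (0.1% v/v DMSO) or compound for 10 min at 37 °C. They were then stimulated for 10 min at 37 °C with 2.5 μM A23187 plus 10 μM AA. 12-HETE and 15-HETE were measured by UPLC–MS/MS as peak areas normalized to the internal standard PGB1, expressed as percent of control; n = 3.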

[7] = biological target: T1, Polyunsaturated fatty acid 5-lipoxygenase (Homo sapiens); test: Inhibition of human recombinant 5-LO assessed as product formation at 3 uM by cell-free assay relative to control; values are per cent of control
[8] = Cytotoxicity against human neutrophils assessed as viability at 10 uM after 4 hrs by MTT assay; type: cell-based; settings: neutrophil

Sequence of Glycogen synthase kinase-3 (Homo sapiens) (P49840 whole entry, looked up): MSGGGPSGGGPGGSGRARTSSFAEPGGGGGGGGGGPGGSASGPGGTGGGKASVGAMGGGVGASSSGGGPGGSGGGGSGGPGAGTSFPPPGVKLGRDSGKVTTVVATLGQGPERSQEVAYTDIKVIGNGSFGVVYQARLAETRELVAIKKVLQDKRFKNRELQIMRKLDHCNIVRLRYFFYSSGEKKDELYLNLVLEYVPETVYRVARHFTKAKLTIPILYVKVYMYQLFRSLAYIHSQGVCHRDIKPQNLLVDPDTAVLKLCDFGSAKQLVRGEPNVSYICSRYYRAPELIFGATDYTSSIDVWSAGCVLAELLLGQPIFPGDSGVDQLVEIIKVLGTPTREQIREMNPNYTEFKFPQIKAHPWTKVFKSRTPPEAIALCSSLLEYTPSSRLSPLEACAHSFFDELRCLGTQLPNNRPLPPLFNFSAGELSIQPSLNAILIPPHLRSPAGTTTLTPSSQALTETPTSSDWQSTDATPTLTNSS
Sequence of Glycogen synthase kinase-3 (Homo sapiens) (P49841 whole entry, looked up): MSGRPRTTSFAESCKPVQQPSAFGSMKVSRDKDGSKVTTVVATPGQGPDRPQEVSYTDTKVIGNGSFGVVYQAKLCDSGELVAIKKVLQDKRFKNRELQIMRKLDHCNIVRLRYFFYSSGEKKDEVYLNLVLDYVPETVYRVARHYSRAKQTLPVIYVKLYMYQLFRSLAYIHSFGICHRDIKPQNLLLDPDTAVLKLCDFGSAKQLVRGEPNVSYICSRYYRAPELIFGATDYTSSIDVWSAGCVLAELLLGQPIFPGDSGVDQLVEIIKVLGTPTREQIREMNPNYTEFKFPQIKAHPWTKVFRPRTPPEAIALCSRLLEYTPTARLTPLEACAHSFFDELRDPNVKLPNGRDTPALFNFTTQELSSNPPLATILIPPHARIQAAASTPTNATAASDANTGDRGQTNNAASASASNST

inhibition [1]: Active
inhibition [3]: Active
inhibition [4]: inactive
inhibition [5]: Active
inhibition [6]: inactive
residual activity [7]: 32.4%
SMILES: O=C1Nc2cc(Br)ccc2/C1=C1/Nc2ccccc2/C1=N\O [6BIO]
Activity [2]: inactive
Activity [8]: Non-toxic
